Bioassay records from PubChem BioAssay.
Beta apoptosis: blocks beta cell apoptosis; AID 435005; hit rate 0.8% among 300,000; INS-1E cytokine-induced death, ATP luminescence, 48 h; percent of positive-control rescue, neutral wells zero; protection from apoptosis, % (concentration not given with the values);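 active means Every replicate reaches about 75%, or at least half do and their mean reaches it too, limit read from the data; inconclusive means At least half of replicates reach the limit but their mean does not; inactive means Under half of replicates reach the limit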;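 further: 0% = cytokine-treated negative control wells and 100% = positive control rescue; higher means more ATP so stronger rescue from cytokine killing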
Mdm2-MdmX inh: disrupts the human Mdm2-MdmX interaction; hit rate 3% among 330,000; O15151+Q00987; inhibition, % at 8 µM; SaOS-2 split-luciferase Mdm2/MdmX complementation, luminescence;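 active means inhibition of at least 50% at 8 µM in the primary screen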
Target sequence (O15151 whole entry, looked up): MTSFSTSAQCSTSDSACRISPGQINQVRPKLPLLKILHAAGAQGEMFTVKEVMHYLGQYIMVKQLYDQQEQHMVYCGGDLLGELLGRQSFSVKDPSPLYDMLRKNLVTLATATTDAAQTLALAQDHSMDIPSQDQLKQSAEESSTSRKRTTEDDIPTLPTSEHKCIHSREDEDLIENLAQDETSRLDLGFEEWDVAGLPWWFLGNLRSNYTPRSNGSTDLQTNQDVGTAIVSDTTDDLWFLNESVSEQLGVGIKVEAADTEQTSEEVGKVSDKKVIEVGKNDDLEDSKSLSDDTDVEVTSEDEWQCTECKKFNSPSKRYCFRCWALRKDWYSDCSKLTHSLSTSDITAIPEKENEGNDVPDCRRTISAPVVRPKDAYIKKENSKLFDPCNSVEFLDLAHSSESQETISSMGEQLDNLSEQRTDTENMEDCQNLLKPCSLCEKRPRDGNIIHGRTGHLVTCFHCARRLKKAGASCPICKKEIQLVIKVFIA
Target sequence (Q00987 whole entry, looked up): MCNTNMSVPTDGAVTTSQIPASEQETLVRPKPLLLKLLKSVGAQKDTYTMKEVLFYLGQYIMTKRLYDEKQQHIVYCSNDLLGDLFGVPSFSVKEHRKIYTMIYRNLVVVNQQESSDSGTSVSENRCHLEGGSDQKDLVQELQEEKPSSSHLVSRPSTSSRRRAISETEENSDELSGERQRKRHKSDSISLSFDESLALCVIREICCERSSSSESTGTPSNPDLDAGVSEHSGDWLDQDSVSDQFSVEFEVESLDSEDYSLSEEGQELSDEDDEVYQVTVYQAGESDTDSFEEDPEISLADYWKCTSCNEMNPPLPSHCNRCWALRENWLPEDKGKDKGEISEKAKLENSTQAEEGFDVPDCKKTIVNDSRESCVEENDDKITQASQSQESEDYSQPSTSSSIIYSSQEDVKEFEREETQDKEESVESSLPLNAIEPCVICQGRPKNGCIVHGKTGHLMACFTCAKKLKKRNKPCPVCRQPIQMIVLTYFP
T cruzi inh: T. cruzi replication inhibition. T. cruzi beta-gal in NIH3T3, luminescence, 90 h. inhibition, % (concentration not given with the values). hit rate 1.4% among 300,000. AID 1885;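 active means mean inhibition across valid replicates above about 55%, limit read from the data; inconclusive means mean below that limit but half or more replicates reach it; inactive means mean below it, under half of replicates reach it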;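 further: signal also drops with host cell toxicity which is not excluded here; 0% = plate median of DMSO wells and 100% = zero luminescence signal; higher percent means less beta-gal luminescence so fewer parasites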
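Incubation – ≥90 h infection period, 3 h prior cell attachment · System – NIH/3T3 fibroblasts plus reporter T. cruzi · Doses – compound pinned at 50 nL/well, DMSO · Read-out basis – percent inhibition of parasite-derived β-gal signal · Signal – luminescent β-galactosidase signal after 60 min lysis · Also added – 5000 T. cruzi trypomastigotes/well · Medium – Low-serum DMEM with 2% FBS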
Calb FLC: affects C. albicans growth with fluconazole. C. albicans CaCi-2 (fluconazole-resistant clinical isolate) + fluconazole, Alamar Blue growth, 48 h. AID 1979. growth inhibition, % (concentration not given with the values). hit rate 0.57% among 300,000;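 active means growth inhibition above about 58% in most replicates, limit read from the data, passing the limit was not always enough; inconclusive means exactly half the replicates above a set limit; inactive means most replicates below a set limit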;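 further: all wells also contain fluconazole at 8 µg/ml as a sub-toxic cotreatment; 0% = median of DMSO wells and 100% = median of geldanamycin control wells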
CSC inhib: cancer stem cell inhibition; cancer stem cell-like cells viability, luminescence; inhibition, % at 7.5 µM; AID 2717; hit rate 1.1% among 300,000; in the data active means inhibition above about 75%; inconclusive means no clear call, values can overlap the other calls; tested in HMLE shEcad cells
SKKanGAS inh: blocks kanamycin growth of S. pyogenes SKKanGAS strain. BacTiter-Glo, 6 h. inhibition, % at 7.5 µM. hit rate 1.3% among 300,000. AID 1662;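 active means mean replicate score, as percent of positive control median, at least 50; inconclusive means mean below 50 but one replicate at or above 50; inactive means mean and every replicate below 50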;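 further: strain carries kanamycin resistance gene driven by streptokinase promoter and grows in 40 µg/ml kanamycin; loss of luminescence reflects streptokinase promoter inhibition or plain growth inhibition; 0% = median of DMSO wells and 100% = positive control at its reference dose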
Mdm2-MdmX conf: confirmation of human Mdm2/MdmX interaction inhibitors; shares compounds with Mdm2-MdmX inh; Mdm2-MdmX binding, luminescent assay; hit rate 55% among 10,000; inhibition, % at 8 µM; in the data active means inhibition above about 40%
Full FLuc ctr: counter-screen for Mdm2/MdmX inhibitors: full-length luciferase. shares compounds with Mdm2-MdmX inh. SaOS-2 full-length luciferase counterscreen, luminescence. inhibition, % at 8 µM. hit rate 77% among 6,200;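 active means mean inhibition at 8 µM reaching about 37%, which flags the compound as non-specific, limit read from the data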;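 further: p53-null SaOS-2 cells with luciferase driven by a doxycycline-inducible promoter; compound on cells about two nights before reading with doxycycline added after day one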
Active calls of the source: *; u = inconclusive; x = not tested or not shown. Compounds with a hit are over-represented: about 5.7% of the library has one in this group of screens.

SMILES | Beta apoptosis | Mdm2-MdmX inh | T cruzi inh | Calb FLC | CSC inhib | SKKanGAS inh | Mdm2-MdmX conf | Full FLuc ctr
Cc1ccc(S(=O)(=O)c2c(C)nn(C(C)(C)C)c2OC(=O)c2ccc(Br)o2)cc1 | -12 | 89* | 2 | 87* | 91* | 4 | 60* | 29
O=[N+]([O-])c1c(Nc2ccccc2O)cc(Cl)c2nonc12 | -13 | 95* | 59* | 14 | -8 | 17 | 100* | 54*
Cc1ccc(CN2C3=NCCCN3c3ccccc32)cc1 | 2 | 21 | x | x | -1 | x | x | x
O=C(O)c1ccc(NC(=S)NC2CCCCC2)cc1 | -2 | 5 | -17 | -2 | x | 0 | x | x
CCOC(=O)C1CCN(C(=O)C2CCN(c3ncnc4c3nc3n4CCCCC3)CC2)CC1 | -9 | 12 | 1 | -7 | -8 | -3 | x | x
O=C(Sc1cccc2cccnc12)c1ccccc1Br | 52 | 97* | -1 | 112* | 24 | 67* | 90* | 4
Nc1ncnc(N2CCc3ccccc32)c1[N+](=O)[O-] | -34 | 82* | -3 | -11 | 1 | -3 | 85* | 52*
CCN1CCN(CCNC(=O)C2CCN(Cc3nc(-c4ccc(Cl)cc4)oc3C)CC2)CC1 | 4 | 99* | -4 | 5 | 8 | -5 | 53* | 37*
CCOC(=O)c1cnc(SCC(=O)Nc2sc(C)c(C)c2C#N)nc1N | x | 72* | 8 | -2 | -5 | 11 | 7 | x
Cc1ccc(S(=O)(=O)NCc2ccccc2)cc1C(=O)NCC1CCCO1 (stereo not drawn) | x | 10 | -11 | 7 | -13 | -5 | x | x
COc1cc(/C=C/C(=O)CC(=O)/C=C/c2ccc(O)c(OC)c2)ccc1O | x | 54* | -24 | x | 94* | 7 | 8 | x
C/C(CCc1ccccc1)=N\NC(=S)NCCc1ccccc1 | -4 | 3 | 14 | 15 | -5 | 7 | x | x
O=[N+]([O-])c1cc(C(F)(F)F)ccc1NCCNC(=S)Nc1ccc(Cl)cc1 | 36 | 89* | u | -15 | 106* | 73* | 27 | x
Cc1ccc(NC(=O)c2nc[nH]c2C(=O)Nc2ccc(C)cc2)cc1 | 3 | 29 | 13 | -1 | -10 | 10 | x | x
COc1ccc(CNC(=O)CN2C(=O)NC(C)(c3cccc(Br)c3)C2=O)cc1 (stereo not drawn) | -1 | 9 | 4 | x | -1 | 1 | x | x
COc1ccc(OCCOC(=O)c2ccc(F)c(S(=O)(=O)N3CCOCC3)c2)cc1 | -1 | -13 | x | x | -19 | x | x | x
COC(=O)c1[nH]c2ccc(Br)cc2c1NC(=O)CN1CCN(C2CCCCC2)CC1 | -11 | 99* | 49 | 46 | 21 | -4 | 99* | 51*
CCCCN(C(=O)c1cc2ccccc2o1)c1c(N)n(CCCC)c(=O)[nH]c1=O | -2 | 18 | x | x | x | x | x | x
Fc1ccc(-c2csc3ncnc(N4CCc5ccccc5C4)c23)cc1 | 0 | 51* | 7 | 2 | 48 | u | 27 | x
Cn1c(/C(C#N)=C(\O)c2ccc([N+](=O)[O-])cc2)nc2ccccc21 | -1 | 86* | -18 | -1 | -8 | -16 | 27 | x
COc1cc(-c2ccc3sc(-c4ccsc4)c(C#CCO)c3c2)cc(OC)c1OC | 6 | 74* | x | x | -17 | x | 39 | 69*
CCCCNc1c(-c2ccc(OC)c(Sc3ccc(OC)cc3)c2)nc2ccccn12 | x | 94* | 44 | 8 | 101* | u | 40 | 65*
COc1ccc(N2CCN(C(=O)c3cc(C)on3)CC2)cc1 | x | 9 | -11 | -4 | -6 | 1 | x | x
COc1ccccc1CCCNC(=O)C1CCC(=O)N(CCc2ccc(Cl)cc2)C1 (stereo not drawn) | 6 | 13 | -11 | 4 | -11 | 0 | x | x
C[C@H](CO)N1C[C@H](C)[C@@H](CN(C)C(=O)Nc2ccccc2)Oc2ccc(NC(=O)Cc3ccccc3)cc2C1=O | 11 | -13 | x | x | x | x | x | x
SMILES | Beta apoptosis | Mdm2-MdmX inh | T cruzi inh | Calb FLC | CSC inhib | SKKanGAS inh | Mdm2-MdmX conf | Full FLuc ctr
CCN(CC)S(=O)(=O)c1ccc(/C(O)=C(\C#N)c2nc3ccccc3n2C)cc1 | 14 | 19 | 24 | 12 | 35 | 13 | x | x
Cc1ccccc1-c1cc2nc(-c3ccc([N+](=O)[O-])cc3)cc(=O)n2[nH]1 | -6 | 27 | -12 | 0 | 13 | u | x | x
COc1ccc(Cl)cc1-c1nc(-c2ccc(Br)o2)no1 | 3 | 51* | -10 | 7 | 0 | 1 | 20 | x
CC1(C)S[C@@H]2[C@H](NC(=O)[C@H](N)c3ccccc3)C(=O)N2[C@H]1C(=O)O | -2 | 10 | -11 | 1 | -6 | 17 | x | x
CCN1/C(=C/c2cccc[n+]2C)Sc2ccc(OC)cc21 | 105* | 74* | 70* | 99* | 34 | 2 | 48* | 78*
NC(=S)n1[nH]c(-c2ccc([N+](=O)[O-])cc2)c(N=Nc2cccc(Cl)c2)c1=O | x | 97* | -42 | 28 | x | 22 | 91* | 40*
O=C(CCN1CCN(C(c2ccccc2)c2ccccc2)CC1)N/N=C/c1ccc(O)cc1O | -9 | 60* | 1 | -3 | x | 8 | 69* | 37*
Cc1ccc(F)c([C@H]2C3C=CCC(c4ccccc4)C3C(=O)N2Cc2ccccc2)c1 (stereo partly drawn) | 109* | 58* | 24 | -6 | 122* | 50* | 24 | x
C/C(=N\Nc1ccc2nncn2n1)c1ccccn1 | 80* | 81* | 63* | 2 | 98* | 42 | 84* | 48*
Cc1nn(CC(=O)NCCCN2CCC(N3CCCCC3)CC2)c(=O)c2cc(-c3ccccc3)nn12 | 7 | 95* | 35 | 0 | -6 | -1 | 53* | 56*
COc1ccc(Cl)cc1C(=O)NNC(=O)CNC(=O)c1ccc(C)s1 | -20 | 19 | x | x | -20 | x | x | x
C/C(=N\Nc1ccc(S(N)(=O)=O)cc1[N+](=O)[O-])c1cccnc1 | 0 | 58* | 6 | -1 | 9 | 1 | 1 | x
CCOC(=O)Nc1ccc2c(c1)N(C(=O)CCN(CC)CC)c1ccccc1S2=O (stereo not drawn) | x | 67* | -13 | -2 | 36 | 0 | 53* | 30
O=C(Nc1ccc(S(=O)(=O)Nc2ncccn2)cc1)C12CC3CC(CC(Cl)(C3)C1)C2 | -7 | 6 | x | x | -17 | x | x | x
COc1ccc(NC(=O)N(C)C[C@@H]2Oc3ccc(NC(=O)NC(C)C)cc3CC(=O)N([C@H](C)CO)C[C@@H]2C)cc1 | -9 | 15 | x | x | x | x | x | x
COc1cccc(-c2cc(=O)c3cc(NC(=O)c4ccccc4)ccc3[nH]2)c1 | 17 | 59* | -26 | 7 | 61 | 7 | 58* | 42*
COc1ccc(CNCc2cn(-c3cccc(F)c3)nc2-c2ccc(C)o2)cc1 | 0 | 52* | 42 | 6 | -4 | 6 | 13 | x
COc1ccc(C2=CC(=O)C[C@H](c3ccc(F)cc3)C2)cc1OC | 1 | -11 | x | x | 60 | x | x | x
O=[N+]([O-])c1ccc(C2CN=C(Nc3ccccc3)S2)cc1 (stereo not drawn) | -8 | 0 | -14 | -31 | -3 | 17 | x | x
